Measurements of several laboratories.
Each line is one published result; the experiments were not run side by side.

Compound | tested on | test | test system | conditions | measurement | result
C[C@@H]1[C@H](O)[C@@H](C)/C=C/C=C/C=C/C=C/C=C/C=C/C=C/[C@H](O[C@@H]2O[C@H](C)[C@@H](O)[C@H](N)[C@@H]2O)C[C@@H]2O[C@](O)(C[C@@H](O)C[C@@H](O)[C@H](O)CC[C@@H](O)C[C@@H](O)CC(=O)O[C@H]1C)C[C@H](O)[C@H]2C(=O)O | Leishmania donovani | parasite growth | THP-1 | 72 h, intracellular, amastigote | IC50 | 0.6 µM
NCCC(=O)Nc1cccc(/N=c2\cc(-c3ccc4c(c3)OCO4)oc3ccccc23)c1 | A549 | cell growth or viability, CCK-8 |  | 1 µM | inhibition | -1.71%
CCCCCCCCCCCCCCCCOP(=O)([O-])OCC[N+](C)(C)C | Leishmania donovani | parasite growth | THP-1 | 72 h, intracellular, amastigote | IC50 | 3.78 µM
O=C1O[C@H]([C@@H](O)CO)C(O)=C1O |  | ABTS scavenging, absorbance |  |  | IC50 | 62.8 µM
CCCCCCCCC1NCCc2cc(O)c(O)cc21 (stereo not drawn) |  | ABTS scavenging |  | 10 min, dark | IC50 | 47.5 µM
CCCCCCCCCCCCCCCCCCOc1cccc(CC(=O)OCC[N+](C)(C)C)c1 | NCI-H522 | cell growth or viability, SRB |  | 10 µM | inhibition | 13.3%
COCCC(=O)Nc1ccccc1/N=c1\cc(-c2ccc3c(c2)OCO3)oc2ccccc12 | A549 | cell growth or viability, CCK-8 |  | 1 µM | inhibition | 4.66%
COc1cccc(C2NCCc3cc(O)c(O)cc32)c1O (stereo not drawn) |  | ABTS scavenging |  | 10 min, dark | IC50 | 8.51 µM
c1ccc(Oc2ccc(Nc3c4c(nc5ccccc35)CCC4)cc2)cc1 | Leishmania donovani | parasite growth | THP-1 | intracellular, amastigote | IC50 | 0.57 µM
CCCCCCCCCCCCCCCCCCOc1cccc(CC(=O)OCCC[N+](C)(C)C)c1 | NCI-H522 | cell growth or viability, SRB |  | 10 µM | inhibition | 21.8%
c1ccc(-c2ccc3c(c2)NC(C2Nc4cc(-c5ccccc5)ccc4O2)O3)cc1 (stereo not drawn) | Leishmania donovani | parasite growth, resazurin |  | 72 h, promastigote | IC50 | 9.21 µM
COc1cc(/C=C/C(=O)CC(=O)/C=C/c2ccc(O)c(OC)c2)ccc1O |  | ABTS scavenging |  | 20 min | IC50 | 165 µg/mL
COc1cccc(C2NCCc3cc(O)c(O)cc32)c1 (stereo not drawn) |  | ABTS scavenging |  | 10 min, dark | IC50 | 11.2 µM
O=C1O[C@H]([C@@H](O)CO)C(O)=C1O |  | ABTS scavenging, absorbance |  | dark | IC50 | 5.42 µg/mL
Oc1ccc(C2NCCc3cc(O)c(O)cc32)cc1O (stereo not drawn) |  | ABTS scavenging |  | 10 min, dark | IC50 | 4.93 µM
NCCC(=O)Nc1ccccc1/N=c1\cc(-c2ccc3c(c2)OCCO3)oc2cc(F)ccc12 | A549 | cell growth or viability, CCK-8 |  | 1 µM | inhibition | -8.9%
CCOc1ccc(Nc2c3c(nc4ccccc24)CCC3)cc1 | Leishmania donovani | parasite growth | THP-1 | 72 h, intracellular, amastigote | IC50 | 0.78 µM
Oc1cc2c(cc1O)C(CCc1ccccc1)NCC2 (stereo not drawn) |  | ABTS scavenging |  | 10 min, dark | IC50 | 8.09 µM
